Measured values as given in ChEMBL document CHEMBL1667800, “Synthesis, DNA/RNA affinity and antitumour activity of new aromatic diamidines linked by 3,4-ethylenedioxythiophene” (Eur J Med Chem, 2011).
Activity calls are given as the source filed them. No cut-off for these calls is given here.

Experiments:
[1] = tested on: HeLa; assay: Induction of cell cycle arrest in human HeLa assessed as accumulation at G0/G1-phase at 5x10'-6 M after 72 hrs by FACS analysis (RVb = 63.4+/-3.2%); assay type: functional
[2] = tested on: HeLa; assay: Induction of cell cycle arrest in human HeLa assessed as accumulation at G0/G1-phase at 1x10'-6 M after 48 hrs by FACS analysis (RVb = 61.2+/-2.3%); assay type: functional
[3] = tested on: NCI-H358; assay: Cytotoxicity against human NCI-H358 cells after 72 hrs by MTT assay; assay type: functional; settings: NCI-H358, 72 h
In short: (§1)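 Cells were seeded at 2 × 10^4 cells/mL and attached overnight at 37 °C, 5% CO2. They were then exposed for 72 h to compounds from aqueous stocks (working solutions 10^-3–10^-6 mol dm^-3). MTT was added for 4 h at 37 °C, formazan dissolved in DMSO, and absorbance read at 570 nm. GI50 is the mean ± SD of three independent experiments run in triplicate.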

[4] = tested on: HeLa; assay: Induction of cell cycle arrest in human HeLa assessed as accumulation at S-phase at 1x10'-6 M after 48 hrs by FACS analysis (RVb = 30.4+/-3.7%); assay type: functional
[5] = tested on: AGS; assay: Cytotoxicity against human AGS cells after 72 hrs by MTT assay; assay type: functional; in short: as §1
[6] = tested on: HeLa; assay: Induction of cell cycle arrest in human HeLa assessed as accumulation at G0/G1-phase at 5x10'-6 M after 24 hrs by FACS analysis (RVb = 62.2+/-4.4%); assay type: functional
[7] = tested on: Calf thymus DNA; assay: Binding affinity to calf thymus DNA assessed as hyperchromic effect at compound over DNA molar ratio of 0.5 by UV-Vis spectra; assay type: nucleic-acid assay; settings: Bos taurus; in the assay text read “hypochromic effect” for “hyperchromic effect”
In short: (§2)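 UV-Vis titration of compound (c = 1.97 × 10^-5 mol dm^-3 in the shown example) with ct-DNA. Na-cacodylate buffer, pH 7.0, I = 0.05 mol dm^-3, 1 cm quartz cuvette. Absorbance at the maximum was tracked against c(ct-DNA). Ks and n were obtained by non-linear least-squares Scatchard fitting.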

[8] = tested on: Calf thymus DNA; assay: Binding affinity to calf thymus DNA assessed as melting temperature at compound over DNA molar ratio of 0.3 at pH 7 by thermal denaturation assay; assay type: nucleic-acid assay; settings: Bos taurus
In short: (§3)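 Thermal melting of ds-polynucleotide (ct-DNA or poly A-poly U) alone and with compound at the given r, Na-cacodylate pH 7.0, I = 0.05 mol dm^-3. Absorbance at 260 nm was followed versus temperature, with compound absorbance subtracted and the curve normalized. Tm was taken from the first-derivative maximum or by tangent. ΔTm = Tm(complex) − Tm(free nucleic acid).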

[9] = tested on: MIA PaCa-2; assay: Cytotoxicity against human MIAPaCa2 cells after 72 hrs by MTT assay; assay type: functional; settings: MIA PaCa-2, 72 h; in short: as §1
[10] = tested on: HeLa; assay: Induction of cell cycle arrest in human HeLa assessed as accumulation at G2/M-phase at 5x10'-6 M after 72 hrs by FACS analysis (RVb = 7.8+/-3.1%); assay type: functional
[11] = tested on: HeLa; assay: Induction of cell cycle arrest in human HeLa assessed as accumulation at G2/M-phase at 1x10'-6 M after 48 hrs by FACS analysis (RVb = 8.4+/-3.9%); assay type: functional
[12] = tested on: HeLa; assay: Induction of cell cycle arrest in human HeLa assessed as accumulation at S-phase at 5x10'-6 M after 72 hrs by FACS analysis (RVb = 28.8+/-3.2%); assay type: functional
[13] = tested on: Calf thymus DNA; assay: Binding affinity to calf thymus DNA minor groove assessed as DNA CD band at compound over DNA molar ratio of < 0.2 by circular dichroism titration; assay type: nucleic-acid assay; settings: Bos taurus
In short: (§4)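 CD titration of polynucleotide (2.0 × 10^-5 mol dm^-3, as phosphate) with added compound over a range of r = [compound]/[polynucleotide]. Na-cacodylate buffer, pH 7.0, I = 0.05 mol dm^-3, 1 cm quartz cuvette. ct-DNA was sonicated and filtered before use. Changes in the polynucleotide CD band and induced CD bands were followed.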

[14] = tested on: HeLa; assay: Induction of cell cycle arrest in human HeLa assessed as accumulation at S-phase at 5x10'-6 M after 24 hrs by FACS analysis (RVb = 27.7+/-4.2%); assay type: functional
[15] = tested on: Calf thymus DNA; assay: Binding affinity to calf thymus DNA assessed as DNA CD band at compound over DNA molar ratio of > 0.2 by circular dichroism titration; assay type: nucleic-acid assay; settings: Bos taurus; in short: as §4
[16] = tested on: HeLa; assay: Induction of cell cycle arrest in human HeLa assessed as accumulation at G0/G1-phase at 1x10'-6 M after 24 hrs by FACS analysis (RVb = 62.2+/-4.4%); assay type: functional
[17] = tested on: Calf thymus DNA; assay: Binding affinity to calf thymus DNA assessed as batochromic effect at compound over DNA molar ratio of 0.2 by UV-Vis spectra; assay type: nucleic-acid assay; settings: Bos taurus; in short: as §2
[18] = tested on: MCF7; assay: Cytotoxicity against human MCF7 cells after 72 hrs by MTT assay; assay type: functional; settings: MCF7, 72 h; in short: as §1
[19] = tested on: HeLa; assay: Induction of cell cycle arrest in human HeLa assessed as accumulation at S-phase at 1x10'-6 M after 24 hrs by FACS analysis (RVb = 27.7+/-4.2%); assay type: functional
[20] = Cytotoxicity against MDCK cells after 72 hrs by MTT assay; assay type: cell-based, Canis lupus familiaris; settings: dog; in short: as §1
[21] = tested on: HeLa; assay: Induction of cell cycle arrest in human HeLa assessed as accumulation at G0/G1-phase at 1x10'-6 M after 72 hrs by FACS analysis (RVb = 63.4+/-3.2%); assay type: functional
[22] = tested on: HeLa; assay: Induction of cell cycle arrest in human HeLa assessed as accumulation at S-phase at 1x10'-6 M after 72 hrs by FACS analysis (RVb = 28.8+/-3.2%); assay type: functional
[23] = tested on: Calf thymus DNA; assay: Binding affinity to calf thymus DNA assessed as melting temperature at compound over DNA molar ratio of 0.2 at pH 7 by thermal denaturation assay; assay type: nucleic-acid assay; settings: Bos taurus; in short: as §3
[24] = tested on: HeLa; assay: Cytotoxicity against human HeLa cells after 72 hrs by MTT assay; assay type: functional; in short: as §1
[25] = tested on: Calf thymus DNA; assay: Binding affinity to calf thymus DNA assessed as batochromic effect at compound over DNA molar ratio of 0.2 by fluorimetric titration; assay type: nucleic-acid assay; settings: Bos taurus
In short: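 Fluorimetric titration of compound (about 1.0 × 10^-6 mol dm^-3) with ct-DNA. Excitation above 360 nm to avoid inner-filter effects. Na-cacodylate buffer, pH 7.0, I = 0.05 mol dm^-3. Emission at the maximum was plotted against c(ct-DNA). Ks and n were obtained by non-linear Scatchard fitting.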

[26] = tested on: Caco-2; assay: Cytotoxicity against human Caco2 cells after 72 hrs by MTT assay; assay type: functional; settings: Caco-2, 72 h; in short: as §1
[27] = tested on: HEp-2; assay: Cytotoxicity against human Hep2 cells after 72 hrs by MTT assay; assay type: functional; settings: HEp-2, 72 h; in short: as §1
[28] = tested on: Calf thymus DNA; assay: Binding affinity to calf thymus DNA assessed as melting temperature at compound over DNA molar ratio of 0.1 at pH 7 by thermal denaturation assay; assay type: nucleic-acid assay; settings: Bos taurus; in short: as §3
[29] = tested on: HeLa; assay: Induction of cell cycle arrest in human HeLa assessed as accumulation at G2/M-phase at 5x10'-6 M after 24 hrs by FACS analysis (RVb = 10.1+/-3.4%); assay type: functional
[30] = tested on: HeLa; assay: Induction of cell cycle arrest in human HeLa assessed as accumulation at G2/M-phase at 1x10'-6 M after 24 hrs by FACS analysis (RVb = 10.1+/-3.4%); assay type: functional
[31] = tested on: Nucleic Acid; assay: Binding affinity to polu A-poly U assessed as melting temperature at compound over DNA molar ratio of 0.3 at pH 7 by thermal denaturation assay; assay type: nucleic-acid assay; in short: as §3
[32] = tested on: HeLa; assay: Induction of cell cycle arrest in human HeLa assessed as accumulation at G2/M-phase at 5x10'-6 M after 48 hrs by FACS analysis (RVb = 8.4+/-3.9%); assay type: functional
[33] = tested on: HeLa; assay: Induction of cell cycle arrest in human HeLa assessed as accumulation at S-phase at 5x10'-6 M after 48 hrs by FACS analysis (RVb = 30.4+/-3.7%); assay type: functional
[34] = tested on: HeLa; assay: Induction of cell cycle arrest in human HeLa assessed as accumulation at G0/G1-phase at 5x10'-6 M after 48 hrs by FACS analysis (RVb = 61.2+/-2.3%); assay type: functional
[35] = tested on: HeLa; assay: Induction of cell cycle arrest in human HeLa assessed as accumulation at G2/M-phase at 1x10'-6 M after 72 hrs by FACS analysis (RVb = 7.8+/-3.1%); assay type: functional
[36] = tested on: HeLa; assay: Induction of cell cycle arrest in human HeLa assessed as accumulation at G2/M-phase at 5x10'-5 M after 72 hrs by FACS analysis (RVb = […]); assay type: functional
[37] = tested on: HeLa; assay: Induction of cell cycle arrest in human HeLa assessed as accumulation at G0/G1-phase at 5x10'-5 M after 24 hrs by FACS analysis (RVb = 62.2+/-4.4%); assay type: functional
[38] = tested on: HeLa; assay: Induction of cell cycle arrest in human HeLa assessed as accumulation at S-phase at 5x10'-5 M after 48 hrs by FACS analysis (RVb = 62.2+/-4.4%); assay type: functional
[39] = tested on: HeLa; assay: Induction of cell cycle arrest in human HeLa assessed as accumulation at S-phase at 5x10'-5 M after 24 hrs by FACS analysis (RVb = 62.2+/-4.4%); assay type: functional
[40] = tested on: HeLa; assay: Induction of cell cycle arrest in human HeLa assessed as accumulation at G2/M-phase at 5x10'-5 M after 24 hrs by FACS analysis (RVb = […]); assay type: functional
[41] = tested on: HeLa; assay: Induction of cell cycle arrest in human HeLa assessed as accumulation at G0/G1-phase at 5x10'-5 M after 72 hrs by FACS analysis (RVb = 62.2+/-4.4%); assay type: functional
[42] = tested on: HeLa; assay: Induction of cell cycle arrest in human HeLa assessed as accumulation at S-phase at 5x10'-5 M after 72 hrs by FACS analysis (RVb = 62.2+/-4.4%); assay type: functional
[43] = tested on: HeLa; assay: Induction of cell cycle arrest in human HeLa assessed as accumulation at G2/M-phase at 5x10'-5 M after 48 hrs by FACS analysis (RVb = […]); assay type: functional
[44] = tested on: HeLa; assay: Induction of cell cycle arrest in human HeLa assessed as accumulation at G0/G1-phase at 5x10'-5 M after 48 hrs by FACS analysis (RVb = 62.2+/-4.4%); assay type: functional

Structure (SMILES): Cl.Cl.c1cc(-c2sc(-c3ccc(C4=NCCN4)cc3)c3c2OCCO3)ccc1C1=NCCN1
- Activity [1]: 46.4%
- Activity [2]: 59.6%
- GI50 [3]: 4.1 µM
- Activity [4]: 33.1%
- GI50 [5]: 4.3 µM
- Activity [6]: 53.3%
- Activity [7]: Active
- ΔTm [8]: > 16 °C
- GI50 [9]: 9 µM
- Activity [10]: 21.1%
- Activity [11]: 7.3%
- Activity [12]: 32.5%
- Activity [13]: Active
- Activity [14]: 29.1%
- Activity [15]: Active
- Activity [16]: 55.4%
- Activity [17]: Active
- GI50 [18]: 2.7 µM
- Activity [19]: 30.2%
- GI50 at 72 h [20]: 17 µM
- Activity [21]: 62.2%
- Activity [22]: 25.9%
- ΔTm [23]: 14.3 °C
- GI50 [24]: 1.5 µM
- Activity [25]: Active
- GI50 [26]: 3.1 µM
- GI50 [27]: 3 µM
- ΔTm [28]: 10.8 °C
- Activity [29]: 17.6%
- Activity [30]: 14.4%
- ΔTm [31]: 17 °C
- Activity [32]: 18.5%
- Activity [33]: 37.3%
- Activity [34]: 44.2%
- Activity [35]: 11.9%

Structure (SMILES): CN1CCN(c2ccc3[nH]c(-c4ccc5[nH]c(-c6ccc(O)cc6)nc5c4)nc3c2)CC1 [HOECHST 33258]
- Activity [36]: 11.2%
- Activity [37]: 51.3%
- GI50 [3]: 91.7 µM
- Activity [38]: 42.6%
- GI50 [5]: 112 µM
- GI50 [9]: 192 µM
- Activity [39]: 41.6%
- Activity [40]: 7.1%
- Activity [41]: 45.7%
- GI50 [18]: 5.7 µM
- GI50 at 72 h [20]: 158 µM
- Activity [42]: 43.1%
- GI50 [24]: 116 µM
- GI50 [26]: 84 µM
- GI50 [27]: 132 µM
- Activity [43]: 8.4%
- Activity [44]: 49%
